Screening results as filed in PubChem BioAssay.
Rtt109 HAT inh = blocks Candida albicans Rtt109/Vps75 acetyltransferase activity; inhibition, % at 34.9 µM; actives 0.16% (n = 330,000); purified Rtt109/Vps75, ThioGlo CoA-SH fluorescence, 4 h; Q5AAJ8;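 active = inhibition of at least 50% in every replicate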
Target sequence (Q5AAJ8 whole entry, looked up): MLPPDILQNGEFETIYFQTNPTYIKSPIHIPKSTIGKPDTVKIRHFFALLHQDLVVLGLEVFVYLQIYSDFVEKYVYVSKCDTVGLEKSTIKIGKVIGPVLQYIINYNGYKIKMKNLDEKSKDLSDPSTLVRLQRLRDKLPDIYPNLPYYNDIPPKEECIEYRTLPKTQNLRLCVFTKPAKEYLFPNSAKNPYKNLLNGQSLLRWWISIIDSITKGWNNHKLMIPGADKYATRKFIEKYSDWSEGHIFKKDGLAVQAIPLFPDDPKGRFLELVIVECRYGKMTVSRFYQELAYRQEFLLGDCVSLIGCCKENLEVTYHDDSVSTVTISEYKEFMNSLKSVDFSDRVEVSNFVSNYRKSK
PfM18AAP inh = blocks P. falciparum M18 aspartyl aminopeptidase | AID 1822 | inhibition, % at 7.35 µM | actives 1.2% (n = 290,000) | recombinant PfM18AAP, H-Glu-NHMec fluorogenic cleavage;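 active = inhibition above the campaign mean inhibition over all tested compounds plus 3 SD, cut at about 28% in these data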;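 also: 0% = plate median of test compound wells and 100% = 2 mM ZnCl2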
UCH37 inh = inhibitors of human deubiquitinating enzyme UCH37; Q9Y5K5; purified proteasome/UCH37, Ub-AMC cleavage fluorescence; inhibition, % (no concentration beside the values); actives 0.33% (n = 330,000); AID 588478;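 active = mean inhibition over replicate wells above about 20%, limit read from the data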;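 also: 0% = compound-free wells with enzyme and 100% = wells lacking proteasome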
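Schedule: 30 min plus 25 min, room temperature / Material: human UCH37 within purified proteasomes / Technique: AMC fluorescence intensity at 355/460 nm / Buffer or medium: pH 7.4 Tris-HCl (50 mM) with ovalbumin, ATP-MgCl2, DTT / Controls: wells without proteasome as full block, compound-free enzyme plus substrate as uninhibited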
HDAC3 inhib = human HDAC3 inhibition; O15379; actives 0.15% (n = 320,000); AID 2718; recombinant HDAC3, fluorogenic peptide/trypsin coupled, fluorescence; inhibition, % at 8.3 µM; in the data active = inhibition above about 26%, passing the limit was not always enough
ALR inh = human ALR oxidase inhibition via reduced H2O2 | P55789 | purified ALR, DTT oxidation, H2O2 HRP-luminol luminescence | inhibition, % (test concentration not listed) | actives 3.8% (n = 290,000);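 active = mean replicate inhibition above about 79%, with every replicate also reaching it, limit read from the data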
FAS TE block = FAS thioesterase (human) inhibition | inhibition, % at 15 µM | P49327 | recombinant FAS-TE, OMFH fluorogenic substrate, fluorescence endpoint | actives 0.67% (n = 360,000);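 active = compounds whose normalised, plate-corrected inhibition of enzyme fluorescence in the single-dose primary screen is 50% or more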;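 also: 0% = DMSO with enzyme and 100% = substrate without enzyme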
FAS-TE inh conf = FAS thioesterase (human) inhibition, confirmation; inhibition, % at 15 µM; recombinant FAS-TE, OMFH fluorogenic substrate, fluorescence; actives 45% (n = 2,300); AID 624325; shares compounds with FAS TE block;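 active = compounds inhibiting the enzyme by at least 50% at 15 µM in any one of the replicates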;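 also: 0% = enzyme with DMSO only and 100% = wells lacking enzyme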
An asterisk follows results filed as active; ? = inconclusive; nt = no result given. An excerpt weighted towards active compounds, which were near 4.6% of everything screened.

SMILES | Rtt109 HAT inh | PfM18AAP inh | UCH37 inh | HDAC3 inhib | ALR inh | FAS TE block | FAS-TE inh conf
Cc1cccc(Oc2cc(NC(=O)Cn3cnc([N+](=O)[O-])n3)cc([N+](=O)[O-])c2)c1 | 4 | -1 | 6 | ? | nt | 59* | 44
CCc1ccc(S(=O)(=O)ON2C(=O)c3ccccc3C2=O)cc1 | -6 | -1 | -5 | nt | nt | 81* | 72*
COc1ccc(C(=O)CSc2nnc(-c3ccco3)n2CC2CCCO2)cc1 (stereo unspecified) | 4 | -7 | 1 | 3 | 32 | -3 | nt
O=C(Nc1nc(-c2ccc(F)c(F)c2)cs1)c1cc([N+](=O)[O-])ccc1N1CCOCC1 | -3 | 5 | 6 | -4 | 0 | 55* | 29
CCOC(=O)c1cc2c(=O)n3cccc(C)c3nc2n(CCCOC)c1=NC(=O)c1cccnc1 | -399 | 0 | -495 | -142 | -1 | 54* | 12
CS(=O)(=O)N1CCc2cc(-c3csc(NC(=O)Cc4cccs4)n3)ccc21 | -3 | 7 | 0 | 6 | 17 | 62* | 29*
CCOCCCNC(=O)CSCc1nc(-c2ccc(SC)cc2)oc1C | -6 | 5 | -3 | 1 | nt | -6 | nt
Cc1ccc(C=NNC(=O)CNC(=O)c2cccs2)o1 | nt | nt | 6 | nt | nt | nt | nt
CSc1ccc(COC(=O)c2cc([N+](=O)[O-])ccc2N2CCOCC2)cc1 | -13 | nt | 1 | -8 | -2 | 66* | 57*
CCC(=NNc1ccc([N+](=O)[O-])cc1[N+](=O)[O-])c1ccc(O)cc1 | nt | nt | 6 | nt | nt | nt | nt
O=C(COC(=O)c1cc([N+](=O)[O-])ccc1N1CCOCC1)Nc1cc(F)ccc1F | 12 | nt | 5 | 4 | -6 | 85* | 51*
NC(=S)N/N=C/c1ccc(-c2ccc(SC(F)F)cc2)o1 | 6 | 7 | nt | 10 | 21 | 55* | 39*
Cc1cccn2c(=O)c3cc(C#N)c(=NC(=O)c4cccs4)n(CCCOC(C)C)c3nc12 | -112 | 5 | -128 | -59 | nt | 52* | 22
O=C(O)CN1C(=O)/C(=C\c2cccc(OCc3ccc(Cl)cc3Cl)c2)SC1=S | -4 | 3 | nt | 11 | 99* | 59* | 38
COc1ccc(C=NN2CCN(c3ccncc3S(=O)(=O)N3CCCCC3)CC2)cc1 | nt | nt | 2 | nt | nt | nt | nt
Cn1c2c(c3ccccc31)CCC2=NO | nt | nt | 0 | nt | nt | nt | nt
COc1ccc(N(C)S(=O)(=O)c2cccc(C(=O)N3CCN(S(=O)(=O)c4ccc(C)cc4)CC3)c2)cc1 | 8 | 1 | 3 | 9 | -17 | 52* | 5
CC(C)(CNC(=O)c1ccc([N+](=O)[O-])c(Cl)c1)CNC(=O)c1ccc([N+](=O)[O-])c(Cl)c1 | 1 | 3 | 3 | 17 | -23 | 56* | 63*
COc1ccc(/C=N/Nc2nc(Nc3ccccc3)nc(N3CCCCC3)n2)c(OC)c1 | 1 | -5 | nt | nt | nt | 50* | 23
c1ccc(Nc2nc(N3CCCC3)nc(N3CCOCC3)n2)cc1 | 6 | nt | -5 | 4 | -5 | 1 | nt
COc1cccc(-c2c(C(=O)NN=Cc3cccs3)nnn2-c2nonc2N)c1 | nt | nt | 3 | nt | nt | nt | nt
O=C(Oc1cccc(/C=N/Nc2nc(N3CCOCC3)nc(N3CCOCC3)n2)c1)c1ccco1 | 3 | 9 | nt | 4 | -2 | 4 | nt
O=C(NN=Cc1cccnc1)c1cc2ccccc2o1 | nt | nt | 6 | nt | nt | nt | nt
CCn1cc(C(=O)NCc2ccco2)c(=O)c2cc(S(=O)(=O)N3CCCCCC3)ccc21 | -4 | -1 | 5 | 12 | -18 | 78* | 58*
C[C@@H]1CN([C@H](C)CO)C(=O)c2cc(NC(=O)Nc3cccc4ccccc34)ccc2O[C@H]1CN(C)Cc1ccc(C(F)(F)F)cc1 | -6 | nt | nt | nt | nt | 9 | nt
